Compounds with a hit are over-represented: about 1.8% of the library has one in this group of screens.
PPC-1+TRAIL kill = compounds killing PPC-1 cancer cells with TRAIL present, primary screen, TRAIL potentiator project, ATPLite luminescence, uHTS. PPC-1 cells + TRAIL, ATPLite viability luminescence. cell killing (% activity), % at 4 µM or 5 µM. 0.41% of 220,000 active. AID 1443, 2008;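 active = cell killing above 50% in the first pass at 4 µM, then a duplicate retest at 5 µM averaging 50% or more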
STAT3 inh = IL-6 driven STAT3 reporter inhibitors, primary screen, U3A cells, luciferase, luminescence, MLSCN library | IL-6 STAT3-luciferase reporter; host cell line lacks STAT1 | inhibition, % at 5.5 µM | 0.89% of 190,000 active;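 active = inhibition above the mean inhibition across all screened compounds plus 3 SD, cut at about 44% in these data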
TRAIL sens C8 = viability loss with TRAIL in NB7+C8 cells, primary screen, TRAIL sensitizer project, cell-based, ATPlite luminescence. inhibition (viability loss, TRAIL sensitization), % at 10 µM. 1% of 360,000 active;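 active = compounds causing at least 50% loss of cell viability in the single-dose screen, relative to plate controls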
STAT3 activator = IL-6 driven STAT3 reporter potentiators, primary screen, U3A cells, luciferase, luminescence, MLSCN library. IL-6 STAT3-luciferase reporter; 100% = signal with IL-6 EC80 alone. activation (% of control), % at 5.6 µM. 0.91% of 190,000 active;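 active = activation above the screen-wide mean of compound activation plus 3 SD, cut at about 130% in these data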
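Material: STAT3-luciferase reporter U3A cells; Probe or stimulus: IL-6 (33 ng/mL); Incubation: compound pre-incubation 1 h before IL-6, then 6 h stimulation at 37 °C; Technique: luminescence from STAT3-driven luciferase reporter; Evaluation: % activation versus median of IL-6-stimulated wells; Controls: IL-6-only high control.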
STAT1 inh = STAT1 signaling inhibitors, primary screen, cell-based, HTS, luciferase reporter; NIH 3T3 STAT1-luciferase reporter, IFN-gamma, luminescence; inhibition, % at 5.5 µM; 0.35% of 200,000 active; AID 920, 2007;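 active = inhibition above a set limit, the mean inhibition across all tested compounds plus 3 SD, cut at about 34% in these data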
Hits are given with their value; - = inactive; . = no result shown.

SMILES	PPC-1+TRAIL kill	STAT3 inh	TRAIL sens C8	STAT3 activator	STAT1 inh
COc1cc(NC(=O)c2ccc(F)cc2)c(OC)cc1Cl	-	-	-	-	-
O=c1cc(-c2ccccc2)oc2ccc3ccccc3c12	.	.	88	.	.
O=C(N/N=C/c1ccc(O)c2ncccc12)c1cccc(Br)c1	-	-	55	-	-
N#C/C(=C(/O)CCl)c1nc2ccccc2[nH]1	-	-	-	134	-
NC(=O)c1ccc2nc(NC(=O)c3ccc(N)cc3)sc2c1	-	-	-	-	-
O=C1c2ccccc2C(=O)c2[nH]c(=O)[nH]c21	.	.	75	.	.
O=c1cc(-c2ccc(O)c(O)c2)oc2ccc3ccccc3c12	.	.	74	.	.
COc1ccc(/C=C/c2nc3ccccc3n2Cc2ccccc2OC)cc1	-	-	78	-	-
CC(C)NC(=O)N(C)C[C@H]1Oc2c(NC(=O)Nc3ccccc3)cccc2C(=O)N([C@H](C)CO)C[C@@H]1C	.	.	-	.	.
Cn1c(COc2ccc(Br)cc2)nnc1SC1CCc2ccccc2C1=O (stereo not given)	-	-	-	133	-
CCCCCc1ccc(-c2cn(Cc3ccc(C(=O)c4ccccc4)cc3)nn2)cc1	.	.	-	.	.
c1ccc2[nH]c(-c3ccc4c(c3)OCO4)nc2c1	.	.	72	.	.
Oc1ccccc1N=Cc1sc2ccccc2c1Cl	-	-	-	135.0	-
COc1ccccc1N1CCN(C2CC(=O)N(c3cccc(Cl)c3)C2=O)CC1 (stereo not given)	.	.	-	.	.
Cc1cc(C)nc(N/N=C/c2sccc2C)n1	-	-	-	-	-
NC(=O)c1oc2ccccc2c1NC(=O)c1ccc([N+](=O)[O-])o1	.	.	74	.	.
O=C(COC(=O)c1ccccc1C(=O)c1ccc(Cl)c([N+](=O)[O-])c1)NC1CC1	-	-	93	-	-
COc1ccc(C(=O)NCc2cn3cccc(C)c3n2)cc1OC	-	-	60	-	-
CCC(C)c1ccccc1NC(=O)COc1ccc(-n2cnnn2)cc1 (stereo not given)	.	.	-	.	.
Oc1ccc(-c2n[nH]c(C(F)(F)F)c2-c2ccccc2)c(O)c1	-	71.9	-	-	41.5
O=C(CCC(=O)Nc1ccccc1Cl)NNC(=O)NC1CCCCC1	.	.	-	.	.
CC(=O)c1cccc(NC(=O)CSc2ncc(C(=O)Nc3ccccc3)c(=O)n2C)c1	.	.	-	.	.
Cc1cccc(Nc2nnc(SCC(=O)c3c(N)n(C4CC4)c(=O)[nH]c3=O)s2)c1	.	.	-	.	.
CCN1CCC(O)(/C=C/c2ccc(C(C)C)cc2)C(C(=O)/C=C/c2ccc(C(C)C)cc2)C1 (stereo not given)	.	.	87.2	.	.
O=C1C2C3C=CC(C3)C2C(=O)N1c1ccc(Cc2ccncc2)cc1 (stereo not given)	-	-	-	-	-
SMILES	PPC-1+TRAIL kill	STAT3 inh	TRAIL sens C8	STAT3 activator	STAT1 inh
CN(C)CCCNC(=O)c1ccc(-c2nc(-c3ccc(Cl)cc3)cs2)cc1	-	-	90	-	-
Cc1c(C(=O)Nc2ccccc2[N+](=O)[O-])csc1-c1ccccc1	-	-	66	-	-
COc1cccc(NC(=O)c2ccc3c(c2)CCCC3)c1	.	.	65	.	.
Cc1ccc2sc(N(CCCN(C)C)C(=O)c3ccc(S(=O)(=O)N(C)Cc4ccccc4)cc3)nc2c1C	.	.	69	.	.
O=C1CC(c2ccccc2)Sc2ccccc2N1 (stereo not given)	-	-	-	135	-
CCN(CC)CCN1C(=O)/C(=C\c2ccc(Cl)c([N+](=O)[O-])c2)SC1=Nc1ccc(OC)cc1	.	.	89	.	.
CCCCOc1ccc(/C=C/C(=O)Nc2ccc([N+](=O)[O-])cc2C)cc1	-	-	-	-	-
COc1ccc(-c2csc(N3C(=O)CNC3=S)n2)cc1	-	-	-	-	-
CCOc1ccc(C(=O)Nn2cnnc2)cc1	-	-	-	-	-
CN1CCN(c2nc3ccccc3nc2C(C#N)S(=O)(=O)c2ccccc2)CC1 (stereo not given)	-	.	.	.	.
CC(C)(C)c1nnc2sc(SCC(=O)N3CCCCC3)nn2c1=O	.	.	-	.	.
COC(=O)c1sccc1NC(=O)c1csc(C)c1	-	-	-	136	-
O=C1[C@H]2[C@@H](c3ccc(C(F)(F)F)cc3)N[C@]3(CCCN(Cc4ccc(F)cc4)C3=O)[C@H]2C(=O)N1Cc1ccccc1	.	.	-	.	.
O=C(CCl)Nc1ccccc1Sc1ccccc1	-	-	83	-	-
Cc1ccc(C(C)C)c(OCC(=O)Nc2ccc3c(c2)nc(CCN2CCCCC2)n3C)c1	.	.	56	.	.
Cn1c(C(=O)N2CCN(c3nc4ccccc4s3)CC2)cc2sccc21	-	-	-	-	-
Cn1/c(=N/N=C/c2ccc([N+](=O)[O-])cc2)sc2ccccc21	-	-	.	143.9	-
CC1(C)N=C(N)N=C(N)N1c1cccc(CN)c1	-	.	-	.	.
Cc1cc(NC(=O)c2ccc3nccnc3c2)ccc1Br	.	.	-	.	.
Cc1ccc(C(=O)/C=C2\NCCNC2=O)cc1	-	-	-	-	-
COc1ccc(CN(CCC(c2ccccc2)c2ccc(OC(C)C)cc2)C(=O)CCl)cc1OC (stereo not given)	-	-	96	-	-
COc1ccccc1N/N=C/c1ccc2c(c1)OCO2	-	72	-	-	51
Cc1ccc2c(c1)C(c1ccccc1)N(C(=O)CC(C)C)CC(=O)N2 (stereo not given)	.	.	-	.	.
Cc1ccccc1C1C(C#N)=C(N)N(N(C)C)C2=C1C(=O)CC(C)(C)C2 (stereo not given)	.	.	-	.	.
Cc1cc2ncc(-c3ccc(Cl)cc3)cn2n1	-	-	-	-	-
SMILES	PPC-1+TRAIL kill	STAT3 inh	TRAIL sens C8	STAT3 activator	STAT1 inh
CN(C)c1ccc(N=Nc2ccccc2C(=O)OCC(=O)N2CCCC2)cc1	-	-	-	-	-
CCCCCCCCCCCCCCCC[n+]1ccccc1	.	.	95	.	.
Cc1cc(C(=O)COC(=O)c2ccc[nH]c2=O)c(C)n1-c1ccccc1	62.5	49.0	71.8	-	36.2
Cc1ccc(C(=O)Nc2ccc(N3CCCCC3)cc2)cc1	.	.	-	.	.
Cc1ccccc1C(=O)O/N=C(\N)c1ccccc1	.	.	92	.	.
Cc1nc2ccc3nc(NC(=O)C4COc5ccccc5O4)sc3c2s1 (stereo not given)	-	-	-	-	-
CCc1ccc(NC(=O)c2onc(C)c2Cl)cc1	-	-	-	141	-
Cc1cc(C(=O)COC(=O)c2ccc[nH]c2=O)c(C)n1-c1ccc(F)cc1	-	-	52.1	-	-
CC(=O)c1c(C)[nH]c(C(=O)Nc2cccc(C)c2C)c1C	.	.	-	.	.
CC(C)N=c1cc2n(-c3ccc(Cl)cc3)c3ccccc3nc-2cc1Nc1ccc(Cl)cc1	.	.	80.6	.	.
CCCOc1ccc(-c2cn3ccccc3n2)cc1[N+](=O)[O-]	-	-	62.5	-	-
CCCCCCCCCCCCCCC[C@@H](O)[C@@H](N)CO	.	.	95	.	.
COc1ccc(S(=O)(=O)N2CCOCC2)cc1NC(=O)COC(=O)CCS(=O)(=O)c1ccc(C)cc1	.	.	-	.	.
COc1ccc(CCNC(=O)C(=O)c2cn(CC(=O)N3CCCC3)c3ccccc23)cc1OC	.	.	-	.	.
Cn1c(SCc2cccnc2)nc2c(c1=O)SCC2	-	-	-	-	-
O=C(NOCc1ccccc1)c1ccc(Cl)cc1	.	.	51	.	.

Compound activity: PubChem BioAssay, several laboratories
